Activity calls are given as the source filed them. The rule behind the calls is not given here.
Columns and labels:
[1] = biological target: T1, 1-phosphatidylinositol 4,5-bisphosphate phosphodiesterase gamma-2 (Homo sapiens) (UniProt P16885); test: Inhibition of recombinant phospholipase C gamma2 expressed in baculovirus infected Sf9 cells at 50 uM using [3H]PIP2 by flashplate biochemical assay
T1 sequence (whole entry): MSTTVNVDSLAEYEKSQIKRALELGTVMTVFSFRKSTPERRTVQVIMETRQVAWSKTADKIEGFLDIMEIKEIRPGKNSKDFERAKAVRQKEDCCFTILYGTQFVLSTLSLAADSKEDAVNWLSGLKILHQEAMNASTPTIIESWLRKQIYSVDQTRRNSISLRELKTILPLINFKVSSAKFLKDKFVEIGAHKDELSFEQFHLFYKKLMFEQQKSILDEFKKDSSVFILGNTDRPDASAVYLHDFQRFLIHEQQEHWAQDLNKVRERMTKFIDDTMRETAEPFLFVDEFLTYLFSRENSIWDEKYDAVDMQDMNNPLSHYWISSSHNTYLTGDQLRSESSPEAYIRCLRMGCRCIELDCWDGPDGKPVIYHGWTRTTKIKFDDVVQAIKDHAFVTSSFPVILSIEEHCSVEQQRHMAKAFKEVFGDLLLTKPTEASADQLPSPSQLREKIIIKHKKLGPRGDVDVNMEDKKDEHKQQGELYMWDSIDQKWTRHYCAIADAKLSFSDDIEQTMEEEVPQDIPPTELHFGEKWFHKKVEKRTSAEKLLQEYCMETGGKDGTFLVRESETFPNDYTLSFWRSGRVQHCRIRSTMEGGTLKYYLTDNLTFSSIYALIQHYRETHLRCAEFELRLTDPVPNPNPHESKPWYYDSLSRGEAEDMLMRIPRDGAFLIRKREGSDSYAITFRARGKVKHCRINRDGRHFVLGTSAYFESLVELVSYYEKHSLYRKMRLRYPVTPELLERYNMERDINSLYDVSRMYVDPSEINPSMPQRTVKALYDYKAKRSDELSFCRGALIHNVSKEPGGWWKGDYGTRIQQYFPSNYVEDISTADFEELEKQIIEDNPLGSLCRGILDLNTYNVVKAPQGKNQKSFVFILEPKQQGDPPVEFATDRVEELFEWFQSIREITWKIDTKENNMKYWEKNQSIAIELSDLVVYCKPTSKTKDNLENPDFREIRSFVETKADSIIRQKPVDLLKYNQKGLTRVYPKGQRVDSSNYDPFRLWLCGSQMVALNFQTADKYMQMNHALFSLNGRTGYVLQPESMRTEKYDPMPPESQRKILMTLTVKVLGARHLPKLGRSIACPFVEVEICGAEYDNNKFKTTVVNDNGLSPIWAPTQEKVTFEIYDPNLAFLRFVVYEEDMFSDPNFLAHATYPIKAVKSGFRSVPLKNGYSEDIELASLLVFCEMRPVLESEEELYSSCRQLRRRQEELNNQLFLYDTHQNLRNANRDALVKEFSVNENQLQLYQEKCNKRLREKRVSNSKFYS
Summary of the method: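 3H-PIP2 Flashplate assay with His-tagged full-length PLC-γ2 from infected Sf-9 cells. Substrate-coated wells (0.1 µCi/well) incubated with enzyme and compound in Tris/NaCl/CaCl2/EGTA/spermine/deoxycholate buffer, pH 7.4, 5% DMSO, room temperature, typically 30 min. Percent inhibition at 50 µM from two measurements, based on CPM versus control wells.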

[2] = biological target: T1, 1-phosphatidylinositol 4,5-bisphosphate phosphodiesterase gamma-2 (Homo sapiens); test: Inhibition of phospholipase C gamma2 in human A431 cells assessed as reduction of calcium release after 45 mins by FLIPR assay; type: cell-based; settings: A-431
Summary of the method: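 A431 squamous carcinoma cells seeded at 4 × 10^5 per well and kept overnight at 37 °C, 5% CO2. Medium replaced with doubling dilutions of compound in HBSS starting at 100 µM. Calcium 3 dye added with probenecid (2.5 mM final), 45 min at 37 °C, then calcium release read by FLIPR at 37 °C.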

[3] = biological target: T1, 1-phosphatidylinositol 4,5-bisphosphate phosphodiesterase gamma-2 (Homo sapiens); test: Inhibition of phospholipase C gamma2 in human A431 cells assessed as reduction of calcium release at 25 uM after 45 mins by FLIPR assay; type: cell-based; settings: A-431
Summary of the method: (§1)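 A431 cells seeded overnight at 4 × 10^5 per well, then given compound in HBSS. Calcium 3 dye with 2.5 mM probenecid, 45 min at 37 °C, FLIPR read at 37 °C. Scoring was semi-quantitative: any decrease in calcium release at 50 µM scored +, at 25 µM ++.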

[4] = biological target: T1, 1-phosphatidylinositol 4,5-bisphosphate phosphodiesterase gamma-2 (Homo sapiens); test: Inhibition of phospholipase C gamma2 in human A431 cells assessed as reduction of calcium release at 50 uM after 45 mins by FLIPR assay; type: cell-based; settings: A-431; summary of the method: as §1
[5] = biological target: T2, 1-phosphatidylinositol 4,5-bisphosphate phosphodiesterase gamma-2 (Homo sapiens, UniProt P16885); test: Inhibition of recombinant phospholipase C gamma2 expressed in baculovirus infected Sf9 cells using [3H]PIP2 by flashplate biochemical assay
T2 sequence (P16885 whole entry): T1 sequence (whole entry)
Summary of the method: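 Full-length His-tagged PLC-γ2 from baculovirus-infected Sf-9 cells, purified by Talon IMAC. Plates coated 24 h at room temperature with 3H-PIP2 (0.1 µCi/well); enzyme plus inhibitor in 50 mM Tris-HCl, 200 mM NaCl, 100 µM CaCl2, 100 µM EGTA, 100 µM spermine, 0.5 mM deoxycholate, pH 7.4, 5% v/v DMSO final. Scintillation signal loss read at room temperature, typically 30 min; CPM compared with control wells.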

Row | SMILES | inhibition [1] [%] | GC50 [2] | Calcium release inhibition activity at 25 uM [3] | Decrease in calcium release (active/inactive call) [4] | IC50 [5] [µM]
1 | Cc1ccc(/C=C2\C(=O)NC(=O)N(c3ccc(Cl)cc3)C2=O)s1 | 6 | 5 µM |  |  | 
2 | Cc1ccc(NC(=O)c2sc3nc4c(cc3c2N)C(=O)CCC4)cc1Cl | 100 | inactive |  |  | 
3 | O=S(=O)(Oc1ccc(-c2cnc3ccccc3n2)cc1)c1ccccc1 | 100 |  | Active |  | 
4 | COc1ccc2c(c1)C1N=CN(CCc3c[nH]c4ccccc34)C(=O)C1N2 (centres undefined) | 89 |  |  | Active | 
5 | Cc1ccc(S(=O)(=O)NC2=NC(=O)/C(=C\c3ccccc3)S2)cc1 | 82 | 15 µM |  |  | 
6 | COc1ccc(S(=O)(=O)n2ccc(-c3ccc4c(c3)CCC(C)(C)O4)n2)cc1 |  | 30 µM |  |  | 3
7 | O=C(Nc1ccccc1)Nc1nnc(-c2cccs2)s1 | 100 | inactive |  |  | 
8 | Nc1c(C(=O)Nc2cccc(F)c2)sc2nc(-c3ccc(F)cc3)ccc12 | 100 |  |  | Active | 
9 | O=C(Nc1ccc2oc(=O)ccc2c1)c1ccc(-c2cccc(Cl)c2)o1 | 100 |  | Active |  | 
10 | COc1ccc(Cl)cc1C(=O)Nc1nc2ccc([N+](=O)[O-])cc2s1 | 100 |  | Active |  | 
11 | O=C(Nc1nc2ccccc2c(=O)s1)c1ccc(Cl)cc1 |  | inactive |  |  | 2
12 | COc1ccc(-c2nnc(NC(=O)c3cccs3)s2)cc1 | 100 | inactive |  |  | 
13 | CCCOc1ccc(-c2nnc(NC(=O)c3cccs3)s2)cc1 | 67 | inactive |  |  | 
14 | O=c1/c(=C/c2ccccc2[N+](=O)[O-])sc2nc(-c3ccc(F)cc3)nn12 | 100 | 15 µM |  |  | 
15 | O=C(Nc1cccc(Cl)c1)Nc1nnc(-c2ccc3c(c2)OCO3)s1 | 85 |  |  | Active | 
16 | O=C1C2Nc3ccc(Br)cc3C2N=CN1CCC1=CCCCC1 (centres undefined) | 100 | inactive |  |  | 
17 | O=C(NC(=O)c1ccccc1Cl)Nc1ccc2c(c1)S(=O)(=O)C=C2 |  | inactive |  |  | 9.5
18 | Cc1ccc(NC(=O)c2sc3nc4c(cc3c2N)C(=O)CCC4)cc1 | 100 | inactive |  |  | 
19 | CC(=O)c1ccc(Nc2nnc(-c3ccncc3)s2)cc1 | 100 |  | Active |  | 

Row | SMILES | inhibition [1] [%] | GC50 [2] | Calcium release inhibition activity at 25 uM [3] | Decrease in calcium release (active/inactive call) [4] | IC50 [5] [µM]
20 | O=c1/c(=C/c2ccncc2)sc2n1CN(c1ccc(Cl)cc1)CN=2 | 100 | 15 µM |  |  | 
21 | O=C1C2Nc3ccc(Br)cc3C2N=CN1CCc1ccc(F)cc1 (centres undefined) | 100 | inactive |  |  | 
22 | O=C1NN(c2ccccc2)C(=O)/C1=C/c1coc2ccc(Cl)cc2c1=O | 27 | 18 µM |  |  | 
23 | Nc1c(C(=O)Nc2cccc(Cl)c2)sc2nc3c(cc12)C(=O)CCC3 | 100 | inactive |  |  | 
24 | COc1ccc(-c2cc3nnc(-c4ccccc4)nc3s2)cc1 |  | inactive |  |  | 4
25 | CCCc1nnc(NC(=O)c2cc([N+](=O)[O-])cc([N+](=O)[O-])c2)s1 | 100 | inactive |  |  | 
26 | O=C1OC(c2ccc([N+](=O)[O-])cc2)=N/C1=C/c1cccs1 |  |  |  | Active | 12
27 | O=C1C2Nc3ccc(Br)cc3C2N=CN1CCc1ccccc1 (centres undefined) | 100 | inactive |  |  | 
28 | N#Cc1ccc(/C=C2/N=C(c3ccccc3)OC2=O)cc1 |  | inactive |  |  | 2
29 | O=C(Nc1ccc(S(=O)(=O)Nc2nccs2)cc1)c1cccs1 | 82 | inactive |  |  | 
30 | Nc1c(C(=O)Nc2cccc(Cl)c2)sc2nc(-c3cccs3)ccc12 | 100 |  |  | Active | 
31 | O=[N+]([O-])c1cc(-c2nc(-c3ccccn3)no2)cs1 |  | inactive |  |  | 2
32 | O=C(NCCc1ccccc1)c1cc2cccc([N+](=O)[O-])c2[nH]1 |  | 15 µM |  |  | 1
33 | CCOc1ccc2c(c1)C1N=CN(Cc3ccccc3)C(=O)C1N2 (centres undefined) | 89 | inactive |  |  | 
34 | COc1ccc2[nH]c(C(=O)Nc3nc4ccccc4s3)cc2c1 |  | inactive |  |  | 5
35 | Clc1cccc(-c2nc(-c3ccc(-c4ccon4)s3)no2)c1 |  | inactive |  |  | 1
36 | Cc1ccc2c(c1)N/C(=C\C(=O)c1ccc(Cl)cc1)C(=O)O2 | 100 | 22 µM |  |  | 
37 | O=C(Nc1ccc(Cl)cc1)c1cc2cccc([N+](=O)[O-])c2[nH]1 |  | inactive |  |  | 1

From ChEMBL document CHEMBL1153409, “The identification of novel PLC-gamma inhibitors using virtual high throughput screening” (Bioorg Med Chem, 2009)
